# Published values pooled from the literature.
# Each line is one published result; the experiments were not run side by side.
# KDR: Vascular endothelial growth factor receptor 2 (KDR, Homo sapiens, UniProt P35968)
# DNA polymerase catalytic subunit: DNA polymerase catalytic subunit (Human cytomegalovirus, UniProt P08546)
# Trpm7: Transient receptor potential cation channel subfamily M member 7 (Trpm7, Mus musculus, UniProt Q923J1)
# PIK3CB: Phosphatidylinositol 4,5-bisphosphate 3-kinase catalytic subunit beta isoform (PIK3CB, Homo sapiens, UniProt P42338)
# NOX5: NADPH oxidase 5 (NOX5, Homo sapiens, UniProt Q96PH1)
# Histone acetyltransferase KAT6B: Histone acetyltransferase KAT6B (Homo sapiens, UniProt Q8WYB5)
# PIK3CA: Phosphatidylinositol 4,5-bisphosphate 3-kinase catalytic subunit alpha isoform (PIK3CA, Homo sapiens, UniProt P42336)
Compound,target,effect on,action,technique,pH,IC50
CC(=O)Nc1ccc(Oc2nnc(-c3ccc(Cl)cc3)c3ccccc23)cc1,KDR,cell-free assay,inhibitor,,,548 nM
CN(C)C(=O)CN1CCN(c2cnc3c(cc(C(=O)NCc4ccc(Cl)cc4)c(=O)n3CC(=O)N3CC(C)(F)C3)n2)C1=O,DNA polymerase catalytic subunit,enzyme activity,inhibitor,,,328 nM
O=C(/C=C/c1ccc(O)c2oc(-c3ccc(O)c(O)c3)cc12)O[C@H](Cc1ccc(O)c(O)c1)C(=O)O,"YTH domain-containing protein 1 (Homo sapiens, UniProt Q96MU7)",ligand displacement,,FP,,29000 nM
N#Cc1ccc(COC[C@H]2O[C@@H](n3c(NCc4ccc(Cl)c(Cl)c4)nc4c(N)ncnc43)[C@H](O)[C@@H]2O)cc1,Trpm7,calcium signal,,,,300 nM
Cc1nc(N(C)c2ccc3c(c2)/C(=C/c2ccccc2Cl)C(=O)N3C)c2ccccc2n1,PIK3CB,enzyme activity,inhibitor,ADP detection,,117 nM
CCCc1c(-c2ccccc2)nn(-c2ccccn2)c1O,NOX5,enzyme activity,inhibitor,,,2200 nM
Cc1cc(Br)cc2oc(C(=O)NS(=O)(=O)c3ccccc3-c3ccccc3)cc12,Histone acetyltransferase KAT6B,enzyme activity,inhibitor,TR-FRET,,150 nM
Cc1coc2c1C(=O)C(=O)c1c-2ccc2c1CCCC2(C)CO (stereo not drawn),NOX5,enzyme activity,inhibitor,,,5200 nM
CCCOc1ccc2cc(C(=O)NS(=O)(=O)c3ccccc3-c3ccccc3)oc2c1,Histone acetyltransferase KAT6B,enzyme activity,inhibitor,TR-FRET,,12200 nM
O=c1oc(-c2cccnc2)nc2ccccc12,"Cathepsin G (CTSG, Homo sapiens, UniProt P08311)",enzyme activity,inhibitor,absorbance,pH 7.4,4900 nM
COc1ccc2[nH]c(C(=O)Nc3nc(CC(=O)O)cs3)cc2c1,KDR,enzyme activity,inhibitor,ELISA,,921 nM
COc1cc(C)c2cc(C(=O)NS(=O)(=O)c3ccc(C)cc3)oc2c1,Histone acetyltransferase KAT6B,enzyme activity,inhibitor,TR-FRET,,262 nM
COc1cc2ncnc(N(C)c3ccc4c(c3)/C(=C/c3cccc(Cl)c3)C(=O)N4C)c2cc1OC,PIK3CB,enzyme activity,inhibitor,ADP detection,,103 nM
c1ccc2c(c1)CCC[C@H]2Nc1nc2ccccc2[nH]1,Trpm7,calcium signal,,,,1130 nM
COc1cc(C)c2cc(C(=O)NS(=O)(=O)c3ccc(Cl)cc3)oc2c1,Histone acetyltransferase KAT6B,enzyme activity,inhibitor,TR-FRET,,237 nM
Cc1nc(Nc2ccc3c(c2)/C(=C/c2ccccc2Cl)C(=O)N3)c2ccccc2n1,PIK3CB,enzyme activity,inhibitor,ADP detection,,90.2 nM
COc1cnc2c(cc(C(=O)NCc3ccc(Cl)cc3)c(=O)n2CC(=O)N2CC(C)(F)C2)n1,DNA polymerase catalytic subunit,enzyme activity,inhibitor,,,954 nM
Cc1nc(Nc2ccc3c(c2)C(C)(C)C(=O)N3C)c2ccccc2n1,PIK3CB,enzyme activity,inhibitor,ADP detection,,182 nM
CCOc1ccc2cc(C(=O)NS(=O)(=O)c3ccccc3-c3ccccc3)oc2c1,Histone acetyltransferase KAT6B,enzyme activity,inhibitor,TR-FRET,,3020 nM
Cc1nc(Nc2ccc3c(c2)CC(=O)N3)c2ccccc2n1,PIK3CA,enzyme activity,inhibitor,ADP detection,,56 nM
CCCOc1ccccc1S(=O)(=O)NC(=O)c1cc2c(C)cc(OC)cc2o1,Histone acetyltransferase KAT6B,enzyme activity,inhibitor,TR-FRET,,61 nM
Cc1nc(Nc2ccc3c(c2)C(C)(C)C(=O)N3)c2ccccc2n1,PIK3CB,enzyme activity,inhibitor,ADP detection,,153 nM
CC(=NNC(=O)c1ccncc1)c1ccc(Nc2nnc(-c3ccc(Cl)cc3)c3ccccc23)cc1,KDR,cell-free assay,inhibitor,,,148 nM
Cc1nc(N(Cc2ccccc2)c2ccc3c(c2)/C(=C/c2ccccc2)C(=O)N3Cc2ccccc2)c2ccccc2n1 (mixture of isomers),PIK3CA,enzyme activity,inhibitor,ADP detection,,9.11 nM
CCOc1cccc(-c2cccc(Cl)c2)c1S(=O)(=O)NC(=O)c1cc2c(C)cc(OC)cc2o1,Histone acetyltransferase KAT6B,enzyme activity,inhibitor,TR-FRET,,25 nM
CC1(F)CN(C(=O)Cn2c(=O)c(C(=O)NCc3ccc(Cl)cc3)cc3nc(N4CCCC4=O)cnc32)C1,DNA polymerase catalytic subunit,enzyme activity,inhibitor,,,207 nM
COc1cc2ncnc(Nc3ccc4c(c3)/C(=C/c3cccc(Cl)c3)C(=O)N4C)c2cc1OC,PIK3CA,enzyme activity,inhibitor,ADP detection,,121 nM
